Screening data (PubChem BioAssay)
Rows were chosen to be rich in hits. Some 4.2% of all compounds tested hit in one or more screens of this group.
KCC2 mod – modulators of human KCC2 chloride dependent transport. Q9H2X9. KCC2 cells, thallium flux FluoZin-2 fluorescence. B-score of Tl+ flux slope (higher = more flux/activation; lower = inhibition) at 10 µM. 190,000 tested, 2.2% active. AID 1456;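 active = thallium flux slope and its plate-corrected score both differing from the plate sample mean at a set confidence after two filtering rounds, in either direction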;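 also: slope of fluorescence scaled to starting intensity during 10 to 20 s after thallium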
KCNQ1 inh – inhibitors of human KCNQ1 potassium channel; P51787; CHO-K1 KCNQ1, FluxOR thallium flux fluorescence; hits give high values; B-score at 10 µM; 310,000 tested, 1.3% active; AID 2642;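 active = compounds whose thallium flux B-score, printed positive for inhibition, exceeds three library SD while starting fluorescence stays within three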;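 also: channel opened by potassium depolarization with thallium stimulus after 20 min compound exposure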
Target sequence (P51787 whole entry, looked up): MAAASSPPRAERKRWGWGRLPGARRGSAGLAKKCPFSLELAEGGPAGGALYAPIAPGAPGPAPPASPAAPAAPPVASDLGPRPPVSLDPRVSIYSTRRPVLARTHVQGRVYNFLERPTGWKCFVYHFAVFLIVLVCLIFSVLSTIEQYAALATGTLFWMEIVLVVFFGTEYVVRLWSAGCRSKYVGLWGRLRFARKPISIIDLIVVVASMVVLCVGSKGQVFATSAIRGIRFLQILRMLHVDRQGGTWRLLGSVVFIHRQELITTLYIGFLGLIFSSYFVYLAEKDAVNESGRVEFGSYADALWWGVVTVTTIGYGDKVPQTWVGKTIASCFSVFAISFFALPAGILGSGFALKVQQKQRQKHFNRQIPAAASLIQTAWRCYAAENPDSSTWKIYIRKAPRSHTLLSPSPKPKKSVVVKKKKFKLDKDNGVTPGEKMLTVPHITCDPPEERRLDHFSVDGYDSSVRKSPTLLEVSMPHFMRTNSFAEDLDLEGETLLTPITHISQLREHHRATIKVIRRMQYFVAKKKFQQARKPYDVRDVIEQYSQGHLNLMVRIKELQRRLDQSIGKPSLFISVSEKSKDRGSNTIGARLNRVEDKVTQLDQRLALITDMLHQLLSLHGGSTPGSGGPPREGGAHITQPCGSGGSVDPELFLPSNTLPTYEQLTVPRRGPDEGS
hERG rescue – compounds protecting human hERG from proarrhythmic drug block; AID 1511; activation (rescue from dofetilide block), less the hit threshold, % at 10 µM; 310,000 tested, 0.51% active; CHO-hERG, FluxOR thallium flux, dofetilide IC70 present;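 active = activation above the mean of controls blocked by dofetilide plus 5 SD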;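 also: thallium influx through hERG after potassium depolarization seen as dye fluorescence rise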
AI-2 QS mod – Vibrio harveyi AI-2 quorum sensing modulation. Vibrio harveyi JMH597 AI-2 luminescence/OD600 ratio, 9 h; hits give low values; strain lacks LuxN and CqsS sensors; 0 = neutral-control median. activity change, % at 7.5 µM. 300,000 tested, 0.4% active. AID 2094; in the data active = activity change below about -75%, passing the limit was not always enough;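 also: luminescence divided by OD600 gain over 9 h not by final OD600 alone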
KCNQ1 pot – potentiators or activators of human KCNQ1 potassium channel. P51787. CHO-K1 KCNQ1, thallium flux FluxOR fluorescence; hits give high values. B-score at 10 µM. 310,000 tested, 0.35% active. AID 2648;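 active = fluorescence ratio B-score, a plate-corrected score, at least three library SD, with initial intensity B-score within 5 SD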
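Assay system: CHO-K1 cells stably expressing KCNQ1. Medium: assay buffer for compound exposure, DMSO matched across wells. Timing: 37 °C overnight plating, 90-min dark dye load, 20-min compound pretreatment. Signal: kinetic FluxOR fluorescence, 10 s baseline plus 110 s post-stimulus.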
SUMO Mot1 rescue – blocks SUMOylation pathway, rescuing yeast Mot1-301 growth | S. cerevisiae Mot1-301 growth rescue, ATP luminescence, 38.5C; percent above DMSO median, 100 means doubled | growth rescue, % at 18.8 µM | 320,000 tested, 1% active;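 active = every valid replicate shows activation above 250% relative to neutral control wells; inactive = the rest, any valid replicate at or below 250%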
Mot1 SUMO dose – inhibits SUMO pathway, affecting Mot1-301 yeast growth; shares compounds with SUMO Mot1 rescue; S. cerevisiae Mot1-301 galactose growth, ATP luminescence, 24 h; -100 = growth of slx-deleted rescue strain; growth activity, percent, % at 42 µM; 2,300 tested, under 10 active;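 active = Signal drops as the depositor expects, and the fitted half-maximal dose is no more than ten times the top valid tested dose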;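 also: more negative values mean stronger growth rescue toward the control strain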
Large screens that a line does not name were inactive (follow-up assays come after a bar, where shown).

COCCCNC(=O)c1cc(C(=O)c2c(-c3c(Cl)cccc3Cl)noc2C)c[nH]1	SUMO Mot1 rescue active | Mot1 SUMO dose inactive
COc1cc(/C=C(\CC(=O)O)c2nc3ccccc3s2)cc(OC)c1O	none
COc1ccc(S(=O)(=O)N(CC(=O)NC2CC2)c2ccc(C)cc2)cc1OC	none
CC(C)(C)C(=O)Nc1ccc(C(=O)NCc2cccnc2)cc1	SUMO Mot1 rescue 429.8 (no result: KCC2 mod) | Mot1 SUMO dose inactive
COc1cc(C)ccc1OCc1cc(C(=O)N2CCC(c3ccc(F)cc3)C2)no1 (stereo not given)	none (no result: KCC2 mod)
O=C1c2ccccc2NC(c2ccccc2O)N1O (stereo not given)	KCNQ1 pot 8, SUMO Mot1 rescue 383.8 (no result: KCC2 mod) | Mot1 SUMO dose inactive
Cc1ccc(S(=O)(=O)N2CCN(C(=O)C3CSC4(C)CCC(=O)N34)CC2)cc1C (stereo not given)	none (no result: KCC2 mod, AI-2 QS mod)
CCC1CCC(C(=O)NC(C(=O)NCCN2CCOCC2)C(C)C)CC1 (stereo not given)	none (no result: KCC2 mod)
CCN(CC)CCCNC(=O)C1c2ccccc2C(=O)N(CCOC)C1c1ccc(F)cc1 (stereo not given)	SUMO Mot1 rescue 690.9 | Mot1 SUMO dose inactive
CCOC(=O)c1c(C)oc2ccc(OCC(N)=O)cc12	none
CCOc1ccc(NC(=O)CN(C)C(=O)c2ccc(OCc3ccccc3)c(OC)c2)cc1OCC	SUMO Mot1 rescue 540.3 (no result: KCC2 mod) | Mot1 SUMO dose inactive
COc1ccccc1NC(=O)CSc1nnc(CNC(=O)c2ccco2)o1	none (no result: KCC2 mod)
COc1ccc2[nH]c(=O)c(CN(C(=O)c3ccccn3)c3ccccc3)cc2c1	SUMO Mot1 rescue active (no result: KCC2 mod) | Mot1 SUMO dose inactive
COc1cccc(C(=O)NCc2ccc(-c3nc4ccccc4s3)cc2)c1	SUMO Mot1 rescue 375 | Mot1 SUMO dose inactive
CCOC(=O)N1CCN(C(=O)c2ccc3ccccc3c2)CC1	SUMO Mot1 rescue 379.2 (no result: KCC2 mod) | Mot1 SUMO dose inactive
O=C(CS(=O)c1ccc(C(F)(F)F)cc1[N+](=O)[O-])Oc1ccc(Cl)cc1 (stereo not given)	SUMO Mot1 rescue 380.3 (no result: KCC2 mod) | Mot1 SUMO dose inactive
C=CCSc1nc(N)c(C#N)c(-c2ccc(C)cc2)c1C#N	none
CCn1c(CCNC(=O)c2cccs2)nnc1SCC(=O)Nc1cccc(Cl)c1	none
O=C(CN(C(=O)c1csnn1)c1cccc(Cl)c1)NC1CCCCC1	none (no result: KCC2 mod)
CCCC[C@@H]1CCCO[C@@](C(=O)NCc2ccccn2)(C(F)(F)F)C1	none (no result: KCC2 mod)
COc1cc(/C=N/NC(=S)NCc2ccco2)cc(OC)c1OC	SUMO Mot1 rescue 498 | Mot1 SUMO dose inactive
CSc1ccccc1-c1nc(-c2ccncc2)no1	SUMO Mot1 rescue 717.8 (no result: KCC2 mod) | Mot1 SUMO dose inactive
O=C(Cc1ccc(Cl)cc1Cl)OCC(=O)c1ccc[nH]1	SUMO Mot1 rescue 581 | Mot1 SUMO dose inactive
CC(OC(=O)C1CCN(c2ccc(C(F)(F)F)cn2)CC1)C(=O)Nc1cccc([N+](=O)[O-])c1 (stereo not given)	none (no result: KCC2 mod, KCNQ1 inh, hERG rescue, AI-2 QS mod, KCNQ1 pot)
N#Cc1c(N)sc2c1CCN(CCc1ccccc1)C2	none
O=C(Oc1ccc2c(c1)OCO2)c1cccs1	SUMO Mot1 rescue 478 (no result: KCC2 mod) | Mot1 SUMO dose inactive
CCCCN(CC)C(=O)Cn1ncc2c3ccccc3n(CCC)c2c1=O	none (no result: KCC2 mod)
COc1ccc(S(=O)(=O)N2CCOCC2)cc1NC(=O)Cc1ccc2c(c1)OCCO2	none (no result: KCC2 mod, KCNQ1 inh, hERG rescue, AI-2 QS mod, KCNQ1 pot)
CCCNCc1cc(OCC)c(OCC(N)=O)cc1Br	SUMO Mot1 rescue 765.5 (no result: KCC2 mod) | Mot1 SUMO dose inactive
Cc1nc2nc[nH]n2c(=O)c1NS(=O)(=O)c1ccc([N+](=O)[O-])cc1	SUMO Mot1 rescue 487 | Mot1 SUMO dose inactive
COc1cc(/C=C2\SC(=O)N(c3cccc(Cl)c3)C2=O)cc([N+](=O)[O-])c1O	none (no result: KCNQ1 inh, hERG rescue, AI-2 QS mod, KCNQ1 pot, SUMO Mot1 rescue)
CC(=O)N1CCC2(CC1)CC(=O)c1cc(OCC(=O)N3CCCC3)ccc1O2	SUMO Mot1 rescue 488 | Mot1 SUMO dose inactive
O=C(NCCCN1CCCCCC1)C1CCCN(S(=O)(=O)c2cccc3nsnc23)C1 (stereo not given)	none
CCCCn1c2nc3ccccc3nc2c2c(=O)n(CCC)cnc21	SUMO Mot1 rescue 730.8 | Mot1 SUMO dose inactive
CC(C)Cc1cc(CN2CCC(CO)(Cc3ccccc3)CC2)[nH]n1	SUMO Mot1 rescue 455 | Mot1 SUMO dose inactive
COc1ccc(CN2CCN(c3ncnc4scc(-c5ccc(F)cc5)c34)CC2)cc1	none (no result: KCC2 mod)
CCOc1cc(N2CCOCC2)c(OCC)cc1NC(=O)C1CCCC1	none
Cn1cnnc1-c1cccc(NS(=O)(=O)c2ccc(N3CCCC3=O)cc2)c1	SUMO Mot1 rescue active | Mot1 SUMO dose inactive
Cc1cc(OCC(=O)Nc2ccc(CN3CCOCC3)cc2)c2c(C)cc(=O)oc2c1	none (no result: KCC2 mod)
COc1ccc(C(=O)N/C(=C\c2cn(C)c3ccccc23)C(=O)OCCN(C)C)cc1	SUMO Mot1 rescue 506.8 | Mot1 SUMO dose inactive
CCCc1nc(NCc2ccccc2)c(C#N)c2c1CCCC2	SUMO Mot1 rescue 789.2 | Mot1 SUMO dose inactive
Cc1cc(NC(=O)CCC(=O)N(Cc2ccco2)C2(C(=O)NC3CCCCC3)CCCC(C)C2)no1 (stereo not given)	none (no result: KCC2 mod)
COC(=O)c1ccc(CN(C)S(=O)(=O)c2cccs2)cc1	none (no result: KCC2 mod, AI-2 QS mod)
COc1ccccc1CNC(=O)C1CCC(CNS(=O)(=O)c2ccc(C)cc2)CC1 (stereo not given)	SUMO Mot1 rescue 625 (no result: KCC2 mod) | Mot1 SUMO dose inactive
O=S1(=O)NC(c2ccccc2)CC(CC2CCCCC2)O1 (stereo not given)	SUMO Mot1 rescue 943 (no result: KCC2 mod) | Mot1 SUMO dose inactive
O=S(=O)(c1ccccc1)n1ccc2ccccc21	none
C/C(=N\NC(=O)c1cccc(N/N=C(\C)c2ccccc2)c1)c1ccccc1	none (no result: KCNQ1 inh, hERG rescue, AI-2 QS mod, KCNQ1 pot)
Cc1nc(C)n(CC(=O)N2CCCC(C(=O)c3cccc4ccccc34)C2)n1 (stereo not given)	SUMO Mot1 rescue 365 (no result: KCC2 mod) | Mot1 SUMO dose inactive
COc1ccccc1OCCSc1nc2ccccc2n1CCC(=O)O	SUMO Mot1 rescue active (no result: KCC2 mod) | Mot1 SUMO dose inactive
COc1cc(/C=N/n2cnnc2)ccc1OCc1ccccc1	SUMO Mot1 rescue 540.0 | Mot1 SUMO dose inactive
CC1CC(N(C(=O)c2ccccc2Cl)c2ccccc2)c2ccccc2N1 (stereo not given)	SUMO Mot1 rescue 453.5 (no result: KCC2 mod) | Mot1 SUMO dose inactive
CC(C)C(CC(=O)NCc1ccco1)c1ccco1 (stereo not given)	SUMO Mot1 rescue 645.9 | Mot1 SUMO dose inactive
O=C(NNC(=O)c1cc(-c2ccncc2)nc2ccccc12)Nc1ccc(F)cc1	none (no result: KCC2 mod)
O=C1CN(C(=O)COC(=O)COc2ccc3c(c2)CCC3)c2ccccc2N1	SUMO Mot1 rescue 586.2 (no result: KCC2 mod) | Mot1 SUMO dose inactive
